ChEMBL document CHEMBL1122058, “Agents for the treatment of brain injury. 1. (Aryloxy)alkanoic acids” (J Med Chem, 1982)
Values belong to the compound of their own block, whether it stands above or below them. The source made the active and inactive calls. The rule behind the calls is not given here.

Legend:
[1] = Distribution coefficient (D %) between octanol and buffer of pH 7.4; assay type: physicochemical; conditions: octanol/water
[2] = species: Felis catus; test: In vitro inhibition of HCO3- stimulated swelling in cat cerebrocortical tissue slice; assay type: functional; conditions: read-out: I 50
In short: (§1)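 Cat cerebral cortex slices (~150 mg, 0.5 mm) incubated aerobically 60 min at 37 °C in K+-rich (27 mM) Hepes-buffered saline-glucose with test compound as Na salt. HCO3- (NaHCO3 or TEAB) added from sidearm at 20 min to 10 mM final; HCO3- flasks gassed with 2.5% CO2/97.5% O2. Swelling by reweighing; Na+/K+ by flame photometry, Cl- by amperometric titration. Units: per g initial fresh weight; means ± SE, Student's t test.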

[3] = Dissociation constant (pKa) (determined in 30% EtOH); assay type: physicochemical
[4] = species: Canis familiaris; test: Relative salidiuretic efficacy was scored in dog; inactive; assay type: functional, organism-based; conditions: Canis lupus familiaris; Urine
[5] = species: Pan troglodytes; test: Relative salidiuretic efficacy was scored in chimpanzee; moderate; assay type: functional, organism-based; conditions: Urine
[6] = species: Rattus norvegicus; test: Relative salidiuretic efficacy was scored in Rat; Marginal; assay type: functional, organism-based; conditions: Urine
[7] = species: Canis familiaris; test: Relative salidiuretic efficacy was scored in dog; Marginal; assay type: functional, organism-based; conditions: Canis lupus familiaris; Urine
[8] = species: Felis catus; test: In vitro inhibition of HCO3- stimulated swelling in cat cerebrocortical tissue slice; At no concentration was swelling inhibited 100%; assay type: functional; conditions: read-out: I 50; in short: as §1
[9] = species: Rattus norvegicus; test: Relative salidiuretic efficacy was scored in Rat; weak; assay type: functional, organism-based; conditions: Urine
[10] = species: Canis familiaris; test: Relative salidiuretic efficacy was scored in dog; moderate; assay type: functional, organism-based; conditions: Canis lupus familiaris; Urine
[11] = species: Homo sapiens; test: Relative salidiuretic efficacy was scored in human; moderate; assay type: functional, organism-based; conditions: Urine
[12] = species: Pan troglodytes; test: Relative salidiuretic efficacy was scored in chimpanzee; weak; assay type: functional, organism-based; conditions: Urine
[13] = species: Pan troglodytes; test: Relative salidiuretic efficacy was scored in chipanze; weak; assay type: functional, organism-based; conditions: Urine
[14] = species: Felis catus; test: Evaluated for chloride ion content of Cerebrocortical slices in cat with addition of Sodium Bicarbonate (NaHCO3).; assay type: functional; in short: as §1
[15] = species: Felis catus; test: (§2) Evaluated for Potassium ion content of Cerebrocortical slices in cat with out additions; assay type: functional; in short: as §1
[16] = species: Felis catus; test: In vitro inhibition of tissue swelling of Cerebrocortical slices from cat with out additions; assay type: functional; in short: as §1
[17] = species: Felis catus; test: Evaluated for Sodium ion content of Cerebrocortical slices in cat with out additions
[18] = species: Felis catus; test: Evaluated for Potassium ion content of Cerebrocortical slices in cat with addition of Triethylammonium Bicarbonate (TEAB).; assay type: functional; in short: as §1
[19] = species: Felis catus; test: Evaluated for chloride ion content of Cerebrocortical slices in cat with addition of Triethylammonium Bicarbonate (TEAB).; assay type: functional; in short: as §1
[20] = system: Felis catus; test: Mortality of animals recorded as the number of animals dead out of the total animals (42) taken for the study at dose 1 mg/kg; assay type: functional
In short: (§3)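 Adult conditioned cats (2.5–4 kg) under iv methohexital (13.25 mg/kg, plus 2.75 mg/kg if needed) received machine-induced acceleration/deceleration head injury. Forty min later they were paralysed with gallamine and ventilated with 6% O2/94% N2 for 60 min (arterial pO2 23 ± 1 torr). Drug was given iv 20 min post-injury, before hypoxemia. Mortality was scored as dead/total, chi-square tested.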

[21] = species: Felis catus; test: (§4) Evaluated for chloride ion content of Cerebrocortical slices in cat with out additions; assay type: functional; in short: as §1
[22] = species: Felis catus; test: as §4; assay type: functional; in short: as §1; remark: listed apart in the source
[23] = Compound was tested for bicarbonate stimulated swelling of Cerebrocortical slices from cat with addition of Triethylammonium Bicarbonate (TEAB) (in vitro); assay type: functional; in short: as §1
[24] = species: Felis catus; test: Evaluated for Sodium ion content of Cerebrocortical slices in cat with addition of Triethylammonium Bicarbonate (TEAB).; assay type: functional; in short: as §1
[25] = species: Felis catus; test: In vitro inhibition of tissue swelling of Cerebrocortical slices from cat with addition of Sodium Bicarbonate (NaHCO3).; assay type: functional; in short: as §1
[26] = species: Felis catus; test: In vitro inhibition of tissue swelling of Cerebrocortical slices from cat with out additions
[27] = species: Rattus norvegicus; test: Relative salidiuretic efficacy was scored in Rat; moderate; assay type: functional, organism-based; conditions: Urine
[28] = species: Felis catus; test: as §2; assay type: functional; in short: as §1; remark: listed apart in the source
[29] = species: Felis catus; test: In vitro inhibition of tissue swelling of Cerebrocortical slices from cat with addition of Triethylammonium Bicarbonate (TEAB).; assay type: functional; in short: as §1
[30] = Compound was tested for bicarbonate stimulated swelling of Cerebrocortical slices from cat with addition of Sodium Bicarbonate (NaHCO3) (in vitro); in short: as §1
[31] = species: Felis catus; test: Evaluated for Potassium ion content of Cerebrocortical slices in cat with addition of Sodium Bicarbonate (NaHCO3).; assay type: functional; in short: as §1
[32] = species: Felis catus; test: Evaluated for Sodium ion content of Cerebrocortical slices in cat with out additions; assay type: functional; in short: as §1
[33] = species: Felis catus; test: Evaluated for Sodium ion content of Cerebrocortical slices in cat with addition of Sodium Bicarbonate (NaHCO3).; assay type: functional; in short: as §1
[34] = species: Homo sapiens; test: Relative salidiuretic efficacy was scored in human; very marked; assay type: functional, organism-based; conditions: Urine
[35] = system: Felis catus; test: Mortality of animals recorded as the number of animals dead out of the total animals (22) taken for the study at dose 1 mg/kg; assay type: functional; in short: as §3
[36] = species: Pan troglodytes; test: Relative salidiuretic efficacy was scored in chimpanzee; very marked; assay type: functional, organism-based; conditions: Urine
[37] = species: Rattus norvegicus; test: Relative salidiuretic efficacy was scored in Rat; very marked; assay type: functional, organism-based; conditions: Urine
[38] = species: Canis familiaris; test: Relative salidiuretic efficacy was scored in dog; marked; assay type: functional, organism-based; conditions: Canis lupus familiaris; Urine
[39] = system: Felis catus; test: Mortality of animals recorded as the number of animals dead out of the total animals (16) taken for the study at dose 1 mg/kg given q.i.d.; assay type: functional
[40] = species: Canis familiaris; test: Relative salidiuretic efficacy was scored in dog; very marked; assay type: functional, organism-based; conditions: Canis lupus familiaris; Urine
[41] = system: Felis catus; test: Mortality of animals recorded as the number of animals dead out of the total animals (39) taken for the study at dose 1 mg/kg; assay type: functional; in short: as §3

Distribution [1]: 99.5%
IC50 [2]: > 100 µM
pKa [3]: 6.3
Structure (SMILES): CC1(Cc2ccccc2)Cc2cc(OCCCC(=O)O)c(Cl)c(Cl)c2C1=O (racemic)

Distribution [1]: 99%
pKa [3]: 6.4
Structure (SMILES): CC1(c2ccccc2)Cc2cc(OCCCC(=O)O)c(Cl)c(Cl)c2C1=O (racemic)
Relative salidiuretic activity [4]: inactive

Distribution [1]: 98.6%
IC50 [8]: 1 µM
pKa [3]: 3.8
Structure (SMILES): CC1(C2CCCC2)Cc2cc(OC3(C(=O)O)CCC3)c(Cl)c(Cl)c2C1=O (racemic)

Distribution [1]: 98.7%
IC50 [2]: > 0.01 µM
pKa [3]: 3.8
Structure (SMILES): CCC1(C2CCCC2)Cc2cc(OCCCC(=O)O)c(Cl)c(Cl)c2C1=O (racemic)
Relative salidiuretic activity [6]: Marginal

Distribution [1]: 97%
IC50 [2]: 0.01 µM
pKa [3]: 3.8
Structure (SMILES): O=C(O)COc1cc2c(c(Cl)c1Cl)C(=O)C(CC1CCCC1)C2 (racemic)
Relative salidiuretic activity [13]: Marginal
Relative salidiuretic activity [9]: Marginal
Relative salidiuretic activity [7]: Marginal

More lines, now with the values behind:

Structure (SMILES): CC1(C2CCCC2)Cc2cc(OCc3ccc(C(=O)O)cc3)c(Cl)c(Cl)c2C1=O (racemic)
Distribution [1]: 100%
IC50 [2]: > 10 µM
pKa [3]: 6.2

Structure (SMILES): CC1(Cc2ccccc2)Cc2cc(OCC(=O)O)c(Cl)c(Cl)c2C1=O (racemic)
Distribution [1]: 91%
IC50 [2]: 0.001 µM
Relative salidiuretic activity [5]: Marginal
pKa [3]: 3.8
Relative salidiuretic activity [6]: Marginal
Relative salidiuretic activity [7]: Marginal

Structure (SMILES): CCCCC1(C2CCCC2)Cc2cc(OCC(=O)O)c(Cl)c(Cl)c2C1=O (racemic)
Distribution [1]: 99%
IC50 [2]: 0.003 µM
pKa [3]: 3.9
Relative salidiuretic activity [9]: weak

Structure (SMILES): O=C(O)COc1cc2c(c(Cl)c1Cl)C(=O)C(C1CCCC1)C2 (racemic)
Relative salidiuretic activity [10]: moderate
Distribution [1]: 83%
IC50 [2]: 10 µM
pKa [3]: 3.9
Relative salidiuretic activity [11]: moderate
Relative salidiuretic activity [12]: moderate
Relative salidiuretic activity [9]: moderate

Structure (SMILES): CC1(C2CCCC2)Cc2cc(OCC(=O)O)c(Cl)c(Cl)c2C1=O (racemic)
Relative salidiuretic activity [10]: marked
Distribution [1]: 90%
Activity [14]: 98.2 µM/g
Activity [15]: 93.5 µM/g
Tissue swelling [16]: 179 µL/g
Activity [17]: 100.4 µM/g
Activity [18]: 91.4 µM/g
IC50 [2]: 0.2 µM
Activity [19]: 104.8 µM/g
Mortality [20]: 11
Activity [21]: 89.9 µM/g
Activity [22]: 90.2 µM/g
Relative salidiuretic activity [5]: marked
Activity [23]: 100
Activity [24]: 118.8 µM/g
Tissue swelling [25]: 268 µL/g
pKa [3]: 3.9
Relative salidiuretic activity [11]: marked
Tissue swelling [26]: 170 µL/g
Relative salidiuretic activity [27]: marked
Activity [28]: 94.4 µM/g
Tissue swelling [29]: 293 µL/g
Activity [30]: 100
Activity [31]: 97.1 µM/g
Activity [32]: 101.6 µM/g
Activity [33]: 116.3 µM/g

Structure (SMILES): CC1(c2ccccc2)Cc2cc(OCC(=O)O)c(Cl)c(Cl)c2C1=O (racemic) [INDACRINONE]
Distribution [1]: 84%
Relative salidiuretic activity [34]: marked
Mortality [35]: 8
IC50 [2]: 1 µM
pKa [3]: 3.7
Relative salidiuretic activity [36]: marked
Relative salidiuretic activity [37]: marked
Relative salidiuretic activity [38]: marked

Structure (SMILES): CC(=O)Nc1nnc(S(N)(=O)=O)s1 [ACETAZOLAMIDE]
Distribution [1]: 22%
Mortality [39]: 8
IC50 [2]: 2000 µM

Structure (SMILES): C=C(CC)C(=O)c1ccc(OCC(=O)O)c(Cl)c1Cl [ETHACRYNIC ACID]
Distribution [1]: 61%
Relative salidiuretic activity [34]: Marginal
Relative salidiuretic activity [40]: Marginal
IC50 [2]: 1 µM
Relative salidiuretic activity [36]: Marginal
Mortality [41]: 14
Relative salidiuretic activity [6]: Marginal

Structure (SMILES): NS(=O)(=O)c1cc(C(=O)O)c(NCc2ccco2)cc1Cl [FUROSEMIDE]
Distribution [1]: 28%
Relative salidiuretic activity [34]: Active
Relative salidiuretic activity [40]: Active
IC50 [2]: 10 µM
Relative salidiuretic activity [36]: Active
Relative salidiuretic activity [37]: Active
